Fewer inactive variants are shown than the library holds.
B1: tRNA (parent)
chain: CUCUCGGUAGCCAAGUUGGUUUAAGGCGCAAGACUUUAAUUUAUCACUACGAAAUCUUGAGAUCGGGCGUUCGACUCGCCCCCGGGAGAUUUUUUCCUCGAGCAA

Variants of: B1
Assay: nonsense suppression (GFP-seq) (ratio to wild type); higher = more function; SUP4oc tRNA, yeast GFP reporter sort-seq
Summary of the method: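 Raffinose/galactose medium with 80 mg/L adenine was used to grow yeast carrying genome-integrated tRNA variants (~3% random-mutation library), RFP, and a galactose-driven GFP ochre reporter. Cells went into GFP/RFP bins, which were Illumina-sequenced, and variants with ≥100 reads and ≥30 cells were scored. Nonsense suppression (GFPSEQ) is the per-bin median GFP/RFP weighted by estimated cell share and expressed relative to the unmutated parent tRNA.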

Row | Variant | nonsense suppression
1 | CUCUCGGUAGACAAGUUGGUUUAACGCGCAAGACUUUAAUUUAUCACUACGAAAUCUUGACAUCGGGCGUUCGACUCGCCCCCGGGAGAUUUUUUCCUCGAGCAA | ≤ 0.026
2 | CUCUCGGUAGCUAAGUUGGUUUAAGGCGCAAGACUUUAAUUUAUCACUACGAAAUCUUGAGAUCGGGCGUUCGACUCACCCCCGGGAGAUUUUUUCCUCGAGCAA | 0.0268
3 | CUCUCGGUAGCCAAAUUGGGUUAAGGCGCAAGACUUUAAUUUAUCACUACGAAAUCUUGAGAUCGGGCGUUCGACUCGCCCCCGGGAGAUUUUUUCCUCGAGCAA | 0.189
4 | CUCUCGGUAGCCAAGUUGGUUUAGGGCGCAAGACUUUAAUUUAUCACUACGAAAUCUUGAGAUCGGGCGUUCGACUCGCCCCCGGGGGAUUUUUUCCUCGAGCAA | 0.0583
5 | CUCUCGGUAGCCAAGUGGGUUUAAGGCGCAAGACUUUAAUUUAUCACUACGAAAUCUUGAGAUCGGGCGUUCGACUCGCCCCCGGGGGAUUUUUUCCUCGAGCAA | 0.752
6 | CUCUCGGUAGCCAAGUUGGUUUAAGGCGCAAGACUUUAAUUUAUCACUACGAAAUCUUGACAUCGGGCGUUCGACUCGCCCCCGGGGGAUUUUUUCCUCGAGCAA | 0.247
7 | CUCUCGGUAGCCAAAUUGGUUUACGGCGCAAGACUUUAAUUUAUCACUACGAAAUCUUGAGAUCGGGCGUUCGACUCGCCCCCGGGAGAUUUUUUCCUCGAGCAA | 0.0467
8 | CUCUCGUUAGCCAAGUUGGUUUAAGGCGCAAGACUUUAAUUUAUCACUACGAACUCUUGAGAUCGGGCGUUCGACUCGCCCCCGGGAGAUUUUUUCCUCGAGCAA | 0.0394
9 | CUCUCGGUAGCCAAGUUGGUUUAGGGCGCAAGACUUUAAUUUAUCACUACGAAAUCUUGAGAUCGGGCGUUCGAUUCGCCCCCGGGAGAUUUUUUCCUCGAGCAA | 0.185
10 | CUCCCGGUAGCCUAGUUGGUUUAAGGCGCAAGACUUUAAUUUAUCACUACGAAAUCUUGAGAUCGGGCGUUCGACUCGCCCCCGGGAGAUUUUUUCCUCGAGCAA | 1.12
11 | CUCUCGGUAGCUAAGUUGGUUUAAGGCGCAAGACUUUAAUUUAUCACUACGAAAUCUUGAGAGCGGGCGUUCGACUCGCCCCCGGGAGAUUUUUUCCUCGAGCAA | 0.121
12 | CUCCCGGUAGCCAAGUUGGUUUAAGGCGCAAGACUUUAAUUUAUCACUACGAAAUCUUGAUAUCGGGCGUUCGACUCGGCCCCGGGAGGUUUUUUCCUCGAGCAA | ≤ 0.026
13 | GUCUCGAUAGCCAAGUUGGUUUAAGGCGCAAGACUUUAAUUUAUCACUACGAAAUCUUGAGAUCGCGCGUUCGCCUCGCCCCCGGGAGAUUUUUUCCUCGAGCAA | ≤ 0.026
14 | CUCUCGGUAGCCAAGUUGGGUGAAGGCGCAAGACUUUAAUUUAUCACUACGAAAUCUUGAGAUCGGGCGUUCGACUCGCCCCCGGGAGAUUUUUUCCUCGAGCAA | 1.06
15 | CUCUCGGUAGCCAAGUUGUUUUAAGGCACAAGACUUUAAUUUAUCACUACGAAAUCUUGAGAUCGGGCGUUCGACUCGCCCCCGGGAGAUUUUUUCCUCGAGCAA | 0.0287
16 | CUCUCGGUAGCCAAGCUGGUUUAAGGCGCAAGACUUUAAUUUAUCACUACGAAAUCUUGAGACCGGGCGUUCGACUCGCCCCCGGGAGAUUUUUUCCUCGAGCAA | 1.11
17 | CCCUCGGUAGCCUAGUUGGUUUAAGGCGCAAGACUUUAAUUUAUCACUACGAAAUCUUGAGAUCGGGCGUUAGACUCGCCCCCGGGAGAUUUUUUCCUCGAGCAA | ≤ 0.026
18 | CUCUCGGUAGCCAAGUUGGCUUAAGGCGCGAGACUUUAAUUUAUCACUACGAAAUCUUGAGAUCGGGCGUUCGACUCGCCCCCGGGAGAUUUUUUCCUCGAGCAA | 0.129
19 | CUCUCGGUAGCCAAGUUGGUUUACGGCGCAAGACUUUAAUUUAUCACUACGAAAUCUUGAGAUCGGGCGUCCGACUCGCCCCCGGGAGAUUUUUUCCUCGAGCAA | 0.0704
20 | CUCUCGGUAGCCAAGUUGGUUCAUGGCGUGAGACUUUAAUUUAUCACUACGAAAUCUUGAGAUCGGGCGUUCGACUCGCCCCCGGGAGAUUUUUUCCUCGAGCAA | 0.0731
21 | CUCUCGGUAGCCACGUUGGUUUAAGGCGCACGACUUUAAUUUAUCACUACGAAAUCUCGAGAUCGGGCGUUAGACCGGCCCCCGGGAGAUUUUUUCCUCGAGCAA | ≤ 0.026
22 | CUCUCGAUAGCCAAGUUGGUUUAAGUCGAAAGACUUUAAUUUAUCACUACGAAAUCUUGAGAUCGGGCGUUCGACUCGCCCCCGGGAGAUUUUUUCCUCGAGCAA | ≤ 0.026
23 | CUCUCGGUGGCCAAGUUGGUCUAAGGCGCAAGACUUUAAUUUAUCACUACGAAAUCUUGUGAUCGGGCGUUCGACUCGCCCCCGGGAGAUUUUUUCCUCGAGCAA | ≤ 0.026
24 | CUCCCGGUGGCCAAAUUGGUUUAAGGCGCUAGACUUUAAUUUAUCACUACGAAAUCUUGAGAUCGGGCGUUCGACUCGCCCCCGGGAGAUUUUUUCCUCGAGCAA | 0.0449
25 | CUCUCGGUAGCCCAGUUGGUUUAAGGCGCAAGACGUUAAUUUAUCACUACGAAAUCCUGAGAUCGGGCGUUCGACUCGCCCCCGGGAGAUUUUUUCCUCGAGCAA | ≤ 0.026
26 | UUCUCGGUAGCCAAGUUGGUUUAAGGCGCAAGACAUUAAUUUAUCACUACGAAAUCUUGAGAUCGGGCGUUCGACUAGCCCCCUGGAGAUUUUUUCCUCGAGCAA | ≤ 0.026
27 | CUCUCGGUAGCCAAGUUGGUUUACGGCGCAAGACUUUAAUUUAUCACUACGAAAUCUUGAGAUCGGGCGUUCGACUCGCCUCCGGGAGAUUUUUUCCUCGAGCAA | 0.2

Row | Variant | nonsense suppression
28 | CUCUAGGUAGCCAAGUUGGUUUAAGGCGCAAGACUUUAAUUUAUCACUACGAAAUCUUGAGAUCGGGCGUUCGACUCACCCCCGGGAGAUUUUUUCCUCGAGCAA | 0.0335
29 | CUCUCGGUAGCCAAGUUGGUUUAAGGCGCAAGACUUUAAUUUAUCACUACGAAAUCUUGAGAUCGGGCGUUCGACUCGCACCCGGAAGAUUUUUUCCUCGAGCAA | ≤ 0.026
30 | CUCUCGGUAGCCAAGAUGGUUCAAGGCGCAAGACUUUAAUUUAUCACUACGAAAUCUUGAGAUCGGGCGUUCGACUCGCCCCCGGGAGAUUUUUUCCUCGAGCAA | 1.08
31 | CUCUCGGUAGCCAAGUGGGUUUAAGGCGCAAGACUUUAAUUUAUCACUACGAAUUCUUGAGAUCGGGCGUUCGACUCGCCCCCGGGAGAUUUUUUCCUCGAGCAA | 1.16
32 | CUCUCGGUAGCCAAGUUGGUUUAAGGCGCAAGACGUUAAUUUAUCACUACGAAAUCUUUGGAUCGGGCGUUCGACUCGCCCCCGGGAGAUUUUUUCCUCGAGCAA | ≤ 0.026
33 | CUCUCGGUAGCCAAGUUGGUUUACGGCGCAAGACUUUAAUUUAUCACUACGAAAUCUUGAGAUCAGGCGUUCGACUCGCCCCCGGGAGAUUUUUUCCUCGAGCAA | 0.0366
34 | CUCUCGGUAGCCAAGUUGGUUUAAGGCGCAAGACUUUAAUUUAUCACUACGAAAUCUUGAGAUCGGGCGUUCGACUCGCGCCCAGGAGAUUUUUUCCUCGAGCAA | ≤ 0.026
35 | CUCUCGGUAGCCCAGUUGGUUUAAGGCGCAAGACUUUAAUUUAUCACUACGAAAUCUUGAUAUCGGGCGUUCGACUCGCCCCCGGGCGAUUUUUUCCUCGAGCAA | ≤ 0.026
36 | CUCUCGGUAGCCAAGUUGGUUUAAGCCGCAAGACUUUAAUUUAUCACUACGAAAUCAUGAGAUCGGGCGUUCAACUCGCCCCCGGGAGAUUUUUUCCUCGAGCAA | ≤ 0.026
37 | CUCUCGGUAGCCAAGUAGGUUUAGGGCGCAAGACUUUAAUUUAUCACUACGAAAUCUUGAGAUCGGGCGUUCGACUCGCCCCCGGGAGAUUUUUUCCUCGAGCAA | 0.0262
38 | CUCUCGGUAGCCUAGUUGGUUUAAGGCGCAAGACUUUAAUUUAUCACUACGAAAUCUUUAGAUCGGGCGUUCGACUCGCGCCCGGGAGAUUUUUUCCUCGAGCAA | ≤ 0.026
39 | UUCUCGGUAGCCAAGUUAGUGUAAGGUGCAAGACUUUAAUUUAUCACUACGAAAUCUUGAGAUCGGGCGUUCGACUCGCCCCCGGGAGAUUUUUUCCUCGAGCAA | ≤ 0.026
40 | CUCUCGGAAGCCAGGUUGGUUUAAGGCGCAAGACUUUAAUUUAUCACUACGAAAUCUUGAGAUCGGGCGUUCGACUCGCCCCCGGGAGAUUUUUUCCUCGAGCAA | 0.18
41 | CUCUCGGUAGCCAAGUUGGUUUAAGGCGCAAGACUUUAAUUUAUCACUACGAAAUCUUGAGAUCGGGCGAUCGACUCGCCCCUGGGAGAUUUUUUCCUCGAGCAA | 0.0439
42 | CUCUCGGUAGCCAAGUAGGUUUAAGGCGCAAGACUUUAAUUUAUCACUACGAAAUCUUGAGAUCGGGCGUUCGACUCGCCCCCGGGAGAUUUUUUCCUCGAGCAA | 0.937
43 | CUCUCGGUAGCCAAGUUGGUUUAAGGCGCAAGUCUUUAAUUUAUCACUACGAAAUCUUGAGAUCGGGCGUUCGACUCGCCCCCGAGAGAUUUUUUCCUCGAGCAA | 0.0389
44 | CUCUCGGUAGCCAAGUUGGUUUAAGGCGCAAGACUUUAAUUUAUCACUACGAAAUCUUGGGAUCGGGCAUUCGACUCGCCCCCGGGAGAUUUUUUCCUCGAGCAA | 0.0526
45 | CUCUCGGUAGCCAAGUUGGUUUAAGGCGCAGGACUUUAAUUUAUCACUACGAAAUCUUGAGAUCGGGCGUGCGACUCGCCCCCGGGAGAUUUUUUCCUCGAGCAA | ≤ 0.026
46 | CUCUCGGUAGCCAAGUUGGUUUAAGGCGCAAGACUUUAAUUUAUCACUACGAAAUCUUGAGAUCGGACGUUCGACGCACCCCCGGGAGAUUUUUUCCUCGAGCAA | ≤ 0.026
47 | CUCUCGGUAGCCAAGUUGGUUUAAGGCGCUAGACUUUAAUUUAUCACUACGAAAUCUUGAGAUCGGGCGUUCGACUCGCCCGCGGGAGAUUUUUUCCUCGAGCAA | ≤ 0.026
48 | CUCUCGGUAGCCAAGUUGGUUUAAGGCGCAAGACUUUAAUUUAUCACUACGAAAUCUUGACAUCGGGCGUUCGACUCGCCCCCGGGAUAUUUUUUCCUCGAGCAA | 0.0792
49 | GUCUCGGUAGCCAUGUUGGUUUAAGGCGCAAGACUUUAAUUUAUCACUACGAAAUCUUGAGAUCGGGCGUUCGACUUGCCCCCGGGAGAUUUUUUCCUCGAGCAA | ≤ 0.026
50 | CUCUCGGUAGCCAAGUUGGUUUGAGGCGCAAGACUUUAAUUUAUCACUACGAAAUCUUCAGAUCGGGCGUUCGACUCGCCCCCGGGAGAUUUUUUCCUCGAGCAA | ≤ 0.026
51 | CCCUCGGUAGCCAAGUUGGUUUAAGGCGCAAGACUUUAAUUUAUCACUACGAAACCUGGAGAUCGGGCGUUCGACUCGCCCCCGGGAGAUUUUUUCCUCGAGCAA | ≤ 0.026
52 | CUCUCGGUAGCCAAGUCGGUUUAAGGCGCAAGACUUUAAUUUAUCACUACGAAAUCUUGAGAUCGGGAGUUCGACUCGCCCUCGGGAGAUUUUUUCCUCGAGCAA | ≤ 0.026
53 | CUCUCGGUAGCCAAGUUGGUUUAAGGCCCAAGACUUUAAUUUAUCACUACGAAAUCUUGAGAUCGGGCGUUCGACUCGCCCCCGUGAGAUUUUUUCCUCGAGCAA | 0.208
54 | CUCUCGGUAGCCAGGUUGCUUUAAGGCGAAAGACUUUAAUUUAUCACUACGAAAUAUUGAGAUCGGGCGUUCGACUCGCCCCCGGGACAUUUUUUCCUCGAGCAA | ≤ 0.026

Source: the RNAGym collection of RNA variant scans (doi:10.1101/gad.245936.114)
